Compounds with a hit are over-represented: about 2.3% of the library has one in this group of screens.
TRPC4 potent – allosterically enhances the mouse TRPC4 cation channel; HEK293 TRPC4beta/mu-opioid, DAMGO EC20, Fluo-4 Ca2+ flux; hits give high values; B-score at 10 µM; hit rate 0.42% among 310,000;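 active = B-score of calcium response area above 5 SD of library B-scores, with initial fluorescence ratio within 5 SD of library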
Target sequence (Q9QUQ5 whole entry, looked up): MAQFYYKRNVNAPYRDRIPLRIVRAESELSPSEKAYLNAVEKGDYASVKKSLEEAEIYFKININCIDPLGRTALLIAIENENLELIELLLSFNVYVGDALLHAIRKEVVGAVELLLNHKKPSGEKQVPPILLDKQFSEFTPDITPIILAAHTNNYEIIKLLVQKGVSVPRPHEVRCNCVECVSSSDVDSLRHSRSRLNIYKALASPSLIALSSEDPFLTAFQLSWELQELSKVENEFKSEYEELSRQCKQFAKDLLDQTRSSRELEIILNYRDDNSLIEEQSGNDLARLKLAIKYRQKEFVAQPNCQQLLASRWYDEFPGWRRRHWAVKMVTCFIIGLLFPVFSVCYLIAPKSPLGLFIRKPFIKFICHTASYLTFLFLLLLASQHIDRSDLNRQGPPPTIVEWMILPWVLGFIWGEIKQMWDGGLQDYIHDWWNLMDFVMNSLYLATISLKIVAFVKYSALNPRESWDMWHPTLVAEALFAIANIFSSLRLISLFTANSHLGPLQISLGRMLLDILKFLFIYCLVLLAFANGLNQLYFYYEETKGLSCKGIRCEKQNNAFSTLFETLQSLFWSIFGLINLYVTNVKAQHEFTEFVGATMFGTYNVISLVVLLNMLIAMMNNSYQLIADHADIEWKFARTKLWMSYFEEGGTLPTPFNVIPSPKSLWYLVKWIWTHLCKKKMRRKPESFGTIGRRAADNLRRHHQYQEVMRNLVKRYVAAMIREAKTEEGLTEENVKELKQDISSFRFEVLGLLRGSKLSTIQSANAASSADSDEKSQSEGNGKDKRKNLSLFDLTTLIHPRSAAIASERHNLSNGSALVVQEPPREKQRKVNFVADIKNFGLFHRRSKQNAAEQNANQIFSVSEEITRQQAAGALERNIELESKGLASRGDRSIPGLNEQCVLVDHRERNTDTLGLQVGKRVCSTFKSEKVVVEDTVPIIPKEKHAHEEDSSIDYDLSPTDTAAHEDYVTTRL
TRPC4 act – TRPC4 (mouse) channel activation; HEK293 TRPC4beta/mu-opioid, Fluo4 calcium fluorescence; hits give high values; AID 2237; hit rate 0.49% among 310,000; B-score at 10 µM;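 active = B-score above 5 SD of library B-scores, and initial fluorescence ratio not above library mean plus 5 SD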;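 note: positive B-score marks a calcium rise read as TRPC4 activation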
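System – HEK293 cells stably co-expressing mouse TRPC4beta and mu-opioid receptor · Signal – Fluo4 calcium-sensitive dye fluorescence, kinetic, 1 Hz baseline · Benchmarks – buffer (low) and maximal DAMGO (high) · Read-out – B score of integrated fluorescence ratio per well · Incubation – dye loading 45 min room temperature, 110 s kinetic read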
TRPC6 inhibitor – inhibitors of mouse TRPC6 channel | Q61143 | HEK293-TRPC6, membrane potential dye, ACh-evoked depolarization; hits give low values | B-score at 10 µM | hit rate 1.1% among 310,000 | AID 2553;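 active = B-score under library mean minus 3 SD, initial fluorescence not abnormally high, positive integrated signal ratio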;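 note: B-score derived from integrated fluorescence ratio over the kinetic read; more negative B-score means stronger inhibition of depolarization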
TRPC4 inh – inhibitors of mouse TRPC4 channel. HEK293 TRPC4beta/mu-opioid, DAMGO-evoked Fluo4 calcium flux; hits give low values. B-score at 10 µM. hit rate 0.39% among 300,000;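 active = B-score over 3 SD under the library average, no early fluorescence shift, positive overall ratio signal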
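Assay system: Stable TRPC4beta/mu-opioid receptor HEK293 cells | Reagent: DAMGO in two steps, submaximal then maximal | Compound dosing: Single concentration per test compound | Signal: Fluo4 Ca2+ flux fluorescence | Evaluation: Per-well B score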
TRPC6 activator – activators of mouse TRPC6 channel. Q61143. HEK293-TRPC6 membrane potential dye fluorescence; hits give high values. B-score at 10 µM. hit rate 0.13% among 310,000. AID 2550;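 active = B-score of the integrated fluorescence ratio above library mean plus 3 SD, and starting fluorescence ratio within library mean plus 5 SD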;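 note: higher score means more depolarization so channel activation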
TRPC4 sel inh 2 – mouse TRPC4 off-target activity of TRPC6 inhibitors, second screen; HEK293 TRPC4/MOR, membrane potential dye fluorescence; channel activated by saturating DAMGO dose; shares compounds with TRPC6 inhibitor; inhibition, % at 10 µM; hit rate 42% among 920;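 active = compounds whose fluorescence signal differed from control wells by over 3 SD, either direction, in both duplicate plates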
TRPC4 spec – tests whether TRPC6 inhibitors also affect mouse TRPC4 | HEK293 TRPC4/mu-opioid, membrane potential fluorescence | hit rate 61% among 920 | AID 2777 | activity change, negative = inhibition, % at 10 µM | shares compounds with TRPC6 inhibitor;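 active = rise or fall in signal beyond 3 SD of buffer-only wells in both replicate plates, either sign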;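 note: integrated kinetic ratio of fluorescence range over baseline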
HEK293 MPD ctr 2-1 – second counter-screen for TRPC6 inhibitors: parental HEK293 cells; signal change vs control, % at 10 µM; parental HEK293 membrane potential dye fluorescence; maximal acetylcholine challenge after compound addition; shares compounds with TRPC6 inhibitor; hit rate 31% among 920; AID 2779;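 active = membrane potential signal moving either way by over 3 SD of the maximum-effect control, in both duplicate plates, meaning non-specific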
HEK293 MPD ctr-1 – checks TRPC6 inhibitor effects in parental HEK293 cells; shares compounds with TRPC6 inhibitor; parental HEK293 membrane potential dye fluorescence; membrane potential signal change, % at 10 µM; hit rate 60% among 920; AID 2780;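 active = membrane potential signal shifting up or down by more than 3 SD of buffer-only wells, on both duplicate plates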
HEK293 MPD ctr-2 – parental HEK293 nonspecific activity of TRPC6 modulators | membrane potential signal change, % at 10 µM | shares compounds with TRPC6 inhibitor | membrane potential dye fluorescence | hit rate 51% among 2,400;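 active = membrane potential signal moves up or down beyond 5 SD from buffer-only wells, on both duplicate plates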
HEK293 MPD ctr 2-2 – second check of TRPC6 modulator effects in parental HEK293 cells. shares compounds with TRPC6 inhibitor. membrane potential dye fluorescence; after compound, maximal acetylcholine stimulation. inhibition, % at 10 µM. hit rate 14% among 2,400. AID 488926;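 active = membrane potential signal drops by more than 5 SD from the mean control signal, in both duplicate plates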
TRPC4 ctr mod – tests whether TRPC6 modulators also affect mouse TRPC4 | shares compounds with TRPC6 inhibitor | HEK293 TRPC4/mu-opioid, membrane potential fluorescence | percent change from control (negative = decrease, positive = increase), % at 10 µM | hit rate 69% among 2,400 | AID 488927;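 active = membrane potential signal moved up or down beyond 5 SD of buffer control wells, in both duplicate plates, actives on both sides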
TRPC4/MOR inh 2 – second selectivity test of TRPC6 modulators against mouse TRPC4 | shares compounds with TRPC6 inhibitor | HEK293 TRPC4/mu-opioid, membrane potential dye fluorescence; stimulated with maximal-effect DAMGO | inhibition, % at 10 µM | hit rate 55% among 2,400 | AID 488928;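 active = drop in membrane potential signal beyond 5 SD of the control wells in both duplicate plates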;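 note: TRPC4 counter screen for TRPC6 hits run under conditions tuned for TRPC6 not TRPC4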
TRPC6 block conf – confirmation of mouse TRPC6 inhibitors. shares compounds with TRPC6 inhibitor. HEK293-TRPC6, membrane potential dye, ACh-evoked depolarization. inhibition, % at 10 µM. hit rate 43% among 3,300. AID 488960;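 active = fluorescence ratio falls more than 5 SD below the full-stimulation control mean, in both duplicate runs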;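 note: integrated fluorescence ratio of peak minus minimum over baseline after agonist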
TRPC6 act conf – mouse TRPC6 activator confirmation. shares compounds with TRPC6 inhibitor. HEK293-TRPC6 membrane potential dye fluorescence, FDSS. activation, % at 10 µM. hit rate 11% among 2,800;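 active = ratio signal rise beyond 5 SD above unstimulated control wells' mean, seen in both duplicate runs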
Of the large screens only hits and unclear results are named; the others gave an inactive call (follow-up assays come after a bar, where shown).

c1ccc(-c2csc(Nc3cccnc3)n2)nc1	TRPC6 inhibitor -6 (no result: TRPC4 inh) | HEK293 MPD ctr-2 -84% | HEK293 MPD ctr 2-2 inactive | TRPC4 ctr mod -18% | TRPC4/MOR inh 2 inactive | TRPC6 block conf inactive | TRPC6 act conf inactive
CC(=O)Nc1ccccc1OCC(O)CS(=O)(=O)c1ccc(C(F)(F)F)cn1 (stereo not drawn)	none
COc1ccccc1C(=O)NC(=O)CSc1nncn1C	none
CC(C)CC1CCCCC1OC(=O)C[N+]1(C)CCCCC1 (stereo not drawn)	TRPC6 inhibitor -8.7 | TRPC4 sel inh 2 inactive | TRPC4 spec inactive | HEK293 MPD ctr 2-1 16% | HEK293 MPD ctr-1 inactive | TRPC6 block conf 87% | TRPC6 act conf inactive
COc1ccc(CCC(C)NC2C3CC4CC(C3)CC2C4)cc1 (stereo not drawn)	TRPC6 inhibitor -8.5 | TRPC4 sel inh 2 65.5% | TRPC4 spec 36.7% | HEK293 MPD ctr 2-1 -12.5% | HEK293 MPD ctr-1 20.9% | TRPC6 block conf 93.7%
CCOCCCn1c(=N)c(C(=O)NCc2ccc3c(c2)OCO3)cc2c(=O)n3cccc(C)c3nc21	TRPC6 inhibitor -5.1 | HEK293 MPD ctr-2 inactive | HEK293 MPD ctr 2-2 inactive | TRPC4 ctr mod -12% | TRPC4/MOR inh 2 36% | TRPC6 block conf inactive | TRPC6 act conf inactive
CCNC(=O)c1cc2c(=O)n3cccc(C)c3nc2n(Cc2ccc(C)cc2)c1=N	TRPC6 inhibitor -6.08 | HEK293 MPD ctr-2 -146.0% | HEK293 MPD ctr 2-2 inactive | TRPC4 ctr mod -28.0% | TRPC4/MOR inh 2 40.0% | TRPC6 block conf inactive | TRPC6 act conf inactive
CCC1CCCCN1C(=O)c1sc2nc(C)nc(N(CC)CC)c2c1C (stereo not drawn)	none
CN(Cc1ccccc1F)C(=O)CNC(=O)Cc1cccc2ccccc12	none
C#CCNC(=O)C1=C[C@H](c2cn(C(C)=O)c3ccccc23)[C@@H](CCCO)[C@H](OCC)O1	none
O=C(NCCCN1CCOCC1)C1COc2ccccc2O1 (stereo not drawn)	none
CCOC(=O)C1=C(O)c2ccccc2C(=O)/C1=C\c1ccc(CC)cc1	TRPC6 activator 15 | HEK293 MPD ctr-2 552% | HEK293 MPD ctr 2-2 inactive | TRPC4 ctr mod 130% | TRPC4/MOR inh 2 inactive | TRPC6 block conf inactive | TRPC6 act conf 182%
Cc1cccc(-n2cc(C(=O)O)c(=O)cc2C)c1	none
COc1cc([N+](=O)[O-])ccc1NC(=O)Nc1cnccn1	TRPC6 inhibitor -5.51 | HEK293 MPD ctr-2 inactive | HEK293 MPD ctr 2-2 inactive | TRPC4 ctr mod 76.5% | TRPC4/MOR inh 2 90.5% | TRPC6 block conf 58.5%
O=C(NC1CCCCC1)C1CCCN1S(=O)(=O)c1ccc(F)cc1 (stereo not drawn)	TRPC6 inhibitor -8.1 | TRPC4 sel inh 2 inactive | TRPC4 spec inactive | HEK293 MPD ctr 2-1 inactive | HEK293 MPD ctr-1 inactive | TRPC6 block conf inactive | TRPC6 act conf inactive
O=C(c1cccc(F)c1)N1CCN(S(=O)(=O)c2ccc(C(F)(F)F)cc2)CC1	TRPC6 inhibitor -11.8, TRPC6 activator 14.5 (no result: TRPC4 inh) | HEK293 MPD ctr-2 inactive | HEK293 MPD ctr 2-2 inactive | TRPC4 ctr mod inactive | TRPC4/MOR inh 2 inactive | TRPC6 block conf 61.5% | TRPC6 act conf 71.5%
Cc1cccn2c(=O)c3cc(C(=O)NCC4CCCO4)c(=N)n(C4CCCCC4)c3nc12 (stereo not drawn)	none
O=C(c1ccco1)N1CCN(C(=O)c2ccccc2Oc2ccccc2)CC1	TRPC6 inhibitor -8.09 | TRPC4 sel inh 2 inactive | TRPC4 spec 13.1% | HEK293 MPD ctr 2-1 inactive | HEK293 MPD ctr-1 6.7% | TRPC6 block conf 61.8%
Cc1ccc2nc3n(c(=O)c2c1)CCCCC3	none
CN1CCN(/N=C/c2nc(-c3ccc(Cl)cc3)n3ccccc23)CC1	TRPC6 inhibitor -5.3 | HEK293 MPD ctr-2 -164% | HEK293 MPD ctr 2-2 inactive | TRPC4 ctr mod -36% | TRPC4/MOR inh 2 40% | TRPC6 block conf inactive | TRPC6 act conf inactive
CCN(CC(=O)Nc1c(F)cccc1F)C(=O)c1cc([N+](=O)[O-])ccc1N1CCCCC1	none
COc1cc(NS(=O)(=O)c2cn(C)cn2)cc(OC)c1	none
C=CCN(c1ccccc1)S(=O)(=O)c1cccc(C(=O)N2CCCC2)c1	none
CCn1c(=NC(=O)CSC(C)=O)sc2cc(OC)ccc21	TRPC6 activator 17 | HEK293 MPD ctr-2 inactive | HEK293 MPD ctr 2-2 inactive | TRPC4 ctr mod 9.0% | TRPC4/MOR inh 2 inactive | TRPC6 act conf 152%
COc1ccc(C2=CSC3=NCCN23)cc1Br	TRPC6 inhibitor -5.2 | HEK293 MPD ctr-2 inactive | HEK293 MPD ctr 2-2 inactive | TRPC4 ctr mod inactive | TRPC4/MOR inh 2 36% | TRPC6 block conf inactive | TRPC6 act conf inactive
O=C(O)c1cc(NC(=O)c2cccc(F)c2)cc(NC(=O)c2cccc(F)c2)c1	none
CCN(CC)C(=O)CCc1nnc(CCc2c[nH]c3ccccc23)o1	none
OC(CCN1CCOCC1)(c1ccc(Cl)cc1)C1CCCCC1 (stereo not drawn)	TRPC6 inhibitor -5.7 | HEK293 MPD ctr-2 149% | HEK293 MPD ctr 2-2 inactive | TRPC4 ctr mod 26% | TRPC4/MOR inh 2 45% | TRPC6 block conf 44% | TRPC6 act conf inactive

High-throughput results from PubChem.
